An excerpt weighted towards active compounds, which were near 3% of everything screened.
MPTP inh: permeability transition pore inhibition; isolated mouse mitochondria, Ca2+ swelling absorbance, 30 min; inhibition, % at 10 µM; 360,000 compounds, 1.4% hits;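 active means inhibition of 50% or more, scaled per plate between neutral and stimulator controls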;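 further: 0% = DMSO wells given calcium and 100% = 1 mM EGTA wells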
Granule exo inh: blocks lytic granule exocytosis. TALL-104 LAMP-1 surface exposure, flow cytometry; cells stimulated with thapsigargin and PMA. 360,000 compounds, 0.66% hits. inhibition, % at 10 µM;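 active means inhibition above about 55%, limit read from the data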
hiPSC survival: increases survival of single human iPS cells | 360,000 compounds, 0.044% hits | survival enhancement, % at 20 µM | hiPSC single-cell survival, ATPlite luminescence; 100% = ROCK inhibitor wells, 0% = DMSO | AID 602274; in the data active means survival enhancement above about 18%;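 further: cells exposed to compounds for 16 hours before the ATP read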
UBC13 inh: inhibitors of human UBC13 polyubiquitin chain formation; inhibition, % at 20 µM; TR-FRET; 330,000 compounds, 0.47% hits; AID 485273; P61088; in the data active means inhibition above about 45%, passing the limit was not always enough
Target sequence (P61088 whole entry, looked up): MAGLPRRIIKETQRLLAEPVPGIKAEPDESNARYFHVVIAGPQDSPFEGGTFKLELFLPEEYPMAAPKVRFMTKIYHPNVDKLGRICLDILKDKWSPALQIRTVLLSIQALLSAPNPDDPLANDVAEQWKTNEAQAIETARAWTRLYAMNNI
Apaf-1 inh: human Apaf-1 inhibition; AID 489030; inhibition, % at 20 µM; 330,000 compounds, 0.71% hits; reconstituted apoptosome caspase-3 activity, DEVD-Rh110 fluorescence; active means inhibition of at least 40% at 20 µM;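 further: plate controls were DMSO wells for no effect and DEVD-CHO caspase inhibitor wells for full effect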
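Material: reconstituted apoptosome with Apaf-1, cytochrome c, caspase-9, procaspase-3, dATP / Buffer or medium: pH 7.5 Hepes buffer with CHAPS, BSA, DTT / Also added: cytochrome c with DEVD-Rh110 / Schedule: compound with Apaf-1, dATP, procaspase-3 30 min, then 50 min reaction, room temperature / Technique: rhodamine 110 fluorescence at Ex 480/Em 540 nm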
beta cell repl: MIN6 beta-cell proliferation induction; MIN6 cells proliferation, ATPlite luminescence, 48 h; cells starved in 0.2% serum; 100% = growth in 10% serum; proliferation, % at 10 µM; 330,000 compounds, 0.29% hits; AID 2380;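 active means compounds whose signal lies at least 3.5 SD above the mean of all wells on their plate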;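 further: 0% = DMSO-treated cells in low-serum medium and 100% = 10% serum control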
MPTP counter: Rhodamine 123 counter-screen of mitochondrial pore hits; shares compounds with MPTP inh; isolated mitochondria, membrane potential, Rhodamine 123 fluorescence; inhibition, % at 10 µM; 5,000 compounds, 78% hits; in the data active means inhibition above about 22%;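 further: 0% = DMSO vehicle and 100% = positive control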
MPTP swell DR: dose response confirmation of mitochondrial permeability transition pore inhibitors; shares compounds with MPTP inh; isolated mitochondria swelling, absorbance; IC50, µM; 780 compounds, 58% hits; AID 651561; in the data active means IC50 below about 20 µM
MPTP cs DR: MPTP inhibitor counter-screen activity, dose response. AID 651564. shares compounds with MPTP inh. 780 compounds, 49% hits. isolated mitochondria counterscreen, fluorescence read-out. IC50, µM; in the data active means IC50 below about 80 µM
An asterisk follows results filed as active; i = inactive; ? = inconclusive; nt = no result shown.

SMILES	MPTP inh	Granule exo inh	hiPSC survival	UBC13 inh	Apaf-1 inh	beta cell repl	MPTP counter	others
CC1CCCC(C)N1C(=O)COC(=O)c1n[nH]c(=O)c2ccccc12 (stereo not drawn)	0	3	0	-6	-7	0	nt
CC(C)(C)c1ccc(C(=O)OC/C(O)=C(\C#N)c2nc3ccccc3s2)cc1	97*	1	4	-4	4	0	70*
COc1ccc(S(=O)(=O)Nc2ccc(F)cc2F)cc1C(=O)N1CCOCC1	2	-6	0	4	0	-2	nt
CCOC(=O)c1c(S(=O)(=O)N2CCC(C)CC2)c(C)n(C)c1C	0	-2	0	1	4	-1	nt
CN1C(C(=O)Nc2ccc(OC(F)(F)F)cc2)=CC(c2ccc3c(c2)OCO3)=NS1(=O)=O	90*	3	0	-5	-6	-1	78*
CCOC(=O)CSc1nnc(NCC(=O)OC(C)C)c(=O)[nH]1	63*	-2	5	-2	8	-1	-2	MPTP swell DR=>100;MPTP cs DR=>80
O=C(NCCN1CCOCC1)c1cccc(S(=O)(=O)Nc2ccc(Br)cc2)c1	3	7	0	20	-4	2	nt
COc1ccc(C)cc1S(=O)(=O)Nc1ccc2c(c1)OCCO2	-1	0	0	-10	0	-3	nt
O=C(NCCN1C(=O)S/C(=C\c2ccc(Cl)c(Cl)c2)C1=O)C1COc2ccccc2O1 (stereo not drawn)	99*	20	0	-18	18	-7	92*
C=CCc1cc(Cl)ccc1OCCCn1ccnc1	0	2	0	1	21	0	nt
C=CCSc1nsc(NC(=O)Nc2ccc(F)cc2)n1	98*	29	0	0	3	-6	78*
N#C/C(=C\c1ccccc1Br)C(=O)NC1CC1	-1	0	0	2	8	-3	nt
O=P(c1ccccc1)(c1ccccc1)C(O)c1ccccn1 (stereo not drawn)	3	11	0	4	4	-1	nt
O=C(CCCC(=O)c1ccc(F)cc1)c1ccc(F)cc1	-1	-4	-1	2	17	-1	nt
Cc1ccc2nc(N(CCCN(C)C)C(=O)CCc3ccccc3)sc2c1	102*	7	-2	nt	nt	nt	-10	MPTP swell DR=3.7*;MPTP cs DR=>80
Brc1cccc(/C=N/Nc2nc(N3CCCCC3)nc(N3CCCCC3)n2)c1	nt	nt	nt	-4	6	-3	nt
CCCCC[C@H](C)N1C[C@H](COCc2ccccc2)Oc2cc(N3CCC[C@H]3COC)ccc2S1(=O)=O	1	-4	0	nt	nt	nt	nt
COCOc1ccc(-c2ncc(OC)nc2NC(=O)c2cc(C)oc2C)cc1	0	-4	4	nt	nt	nt	nt
CCOc1ccc(S(=O)(=O)Nc2cccc(N(C)S(C)(=O)=O)c2)cc1	95*	-9	1	-7	14	0	42*
Cc1ccccc1/C=N/Nc1ccnc2cc(Cl)ccc12	99*	76*	-1	nt	nt	nt	91*
CC(C)CC(=O)NC(=S)NNC(=O)c1ccc([N+](=O)[O-])cc1	-2	0	0	-16	4	-2	nt
CSc1ncccc1C(=O)OCC(=O)NCCCc1ccccc1	0	-1	0	8	-5	-2	nt
CC(=O)/C(=N\Nc1ccccc1)Oc1ccc(Br)cc1	6	-2	-1	-7	13	-1	nt
CC(C)c1ccc(NC(=S)NC2CCCCCC2)cc1	74*	0	-5	1	18	-6	87*
CC(C)CNC(=O)CSc1n[nH]c(=O)n1CCc1ccccc1	1	-16	0	3	2	-3	nt
SMILES	MPTP inh	Granule exo inh	hiPSC survival	UBC13 inh	Apaf-1 inh	beta cell repl	MPTP counter	others
O=C(COc1ccc(-n2ccnc2)cc1)Nc1cccc(Cl)c1	89*	0	3	6	-11	-6	57*
CC(Sc1nnnn1C)C(=O)Nc1nc(-c2ccc(F)c(F)c2)cs1 (stereo not drawn)	0	-8	0	9	11	-3	nt
c1ccc2c(c1)oc1c(N3CCN(Cc4ccc5c(c4)OCO5)CC3)ncnc12	86*	-1	5	nt	nt	nt	77*
CCc1ccc(-c2nc(CSCC(=O)N3CCN(c4ccccn4)CC3)c(C)o2)cc1	80*	-1	3	-4	20	-6	58*
Cc1c(C(=O)Nc2nonc2-c2ccc(F)cc2)oc2ccc(F)cc12	81*	1	2	-8	22	-7	84*
Cc1cccc(Nc2nc(N)c([N+](=O)[O-])c(N3CC(C)CC(C)C3)n2)c1 (stereo not drawn)	56*	-2	-1	-7	29	-6	-6	MPTP swell DR=>100;MPTP cs DR=63*
Cn1c(=O)c2[nH]c(COc3ccc(C(C)(C)C)cc3)nc2n(C)c1=O	96*	2	-1	-21	-8	-7	70*
O=c1oc2ccccc2c(Nc2ccccc2O)c1[N+](=O)[O-]	0	-10	0	0	3	-1	nt
COc1cc(C2/C(=C(\O)c3ccc4c(c3)CC(C)O4)C(=O)C(=O)N2CCN2CCOCC2)cc(OC)c1OC (stereo not drawn)	0	7	0	-5	-4	1	nt
COc1ccc(C(=O)/C=C/Nc2ccc(S(=O)(=O)Nc3cccc(C(C)=O)c3)cc2)cc1	97*	?	0	-13	17	0	84*
O=C(N/N=C1/C(=O)c2cccc3cccc1c23)c1ccc(Cl)cc1	57*	2	1	-32	21	-4	16
CCN(CC)c1ccc(NC(=O)c2cc(Cl)ccc2OC)cc1	99*	-3	-2	5	21	1	-17	MPTP swell DR=14*;MPTP cs DR=>80
COc1ccc(C(=O)c2ccc(OC)c(OC)c2)cc1OC	0	3	2	27	5	1	nt
Fc1ccc(NC(=S)Nc2ccc(F)c(Cl)c2)cc1Cl	92*	1	-2	12	6	-5	89*
CC(=O)Nc1ccc(S(=O)(=O)Nc2cccc(-c3nc4cc(C)ccc4o3)c2)cc1	96*	4	0	3	27	-6	74*
CCOC(=O)c1ccc(NC(=S)NC2CCCC2)cc1	95*	0	-1	1	8	0	96*
